ChEMBL document CHEMBL1122788, “Quantitative relationships between alpha-adrenergic activity and binding affinity of alpha-adrenoceptor agonists and antagonists” (J Med Chem, 1984)
Counter-ions that a name gives are not always drawn.

Experiments:
[1] = Apparent partion coefficient of compound was evaluated in octanol/buffer at pH of 7.4 at 37 degree Centigrade; assay type: physicochemical; settings: pH 7.4
[2] = target: T1, Adrenergic receptor alpha-2 (Rattus norvegicus, UniProt P22086+P19328+P22909); experiment: Binding affinity against alpha-2 adrenergic receptor is the ability to inhibit the specific [3H]clonidine binding (0.4 nM) to rat isolated brain membranes by 50% was reported.; set-up: species or system Membrane
T1 sequence (P22086 whole entry): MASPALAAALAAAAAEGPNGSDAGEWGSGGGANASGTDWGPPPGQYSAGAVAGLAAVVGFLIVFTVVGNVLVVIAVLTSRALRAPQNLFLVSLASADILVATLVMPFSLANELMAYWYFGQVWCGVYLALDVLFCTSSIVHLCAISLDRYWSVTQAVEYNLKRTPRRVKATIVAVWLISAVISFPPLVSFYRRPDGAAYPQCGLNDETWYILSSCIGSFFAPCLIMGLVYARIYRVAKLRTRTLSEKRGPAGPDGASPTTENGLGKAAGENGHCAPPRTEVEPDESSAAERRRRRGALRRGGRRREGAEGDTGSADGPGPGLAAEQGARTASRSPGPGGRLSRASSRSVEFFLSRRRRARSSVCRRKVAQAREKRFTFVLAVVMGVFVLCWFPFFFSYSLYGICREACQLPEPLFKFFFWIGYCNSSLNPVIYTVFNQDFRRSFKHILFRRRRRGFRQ
T1 sequence (P19328 whole entry): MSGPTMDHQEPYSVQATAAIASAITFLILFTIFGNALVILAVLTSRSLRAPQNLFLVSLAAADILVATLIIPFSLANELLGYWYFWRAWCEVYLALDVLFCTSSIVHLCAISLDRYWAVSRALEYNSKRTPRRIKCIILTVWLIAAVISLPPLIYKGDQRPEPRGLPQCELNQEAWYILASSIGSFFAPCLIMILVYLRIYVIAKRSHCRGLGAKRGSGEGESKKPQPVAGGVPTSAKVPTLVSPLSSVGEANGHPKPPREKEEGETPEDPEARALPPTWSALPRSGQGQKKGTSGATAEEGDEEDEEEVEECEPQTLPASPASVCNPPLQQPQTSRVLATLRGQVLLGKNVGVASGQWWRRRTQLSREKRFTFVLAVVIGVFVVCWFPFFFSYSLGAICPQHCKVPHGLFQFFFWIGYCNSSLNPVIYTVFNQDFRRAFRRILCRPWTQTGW
T1 sequence (P22909 whole entry): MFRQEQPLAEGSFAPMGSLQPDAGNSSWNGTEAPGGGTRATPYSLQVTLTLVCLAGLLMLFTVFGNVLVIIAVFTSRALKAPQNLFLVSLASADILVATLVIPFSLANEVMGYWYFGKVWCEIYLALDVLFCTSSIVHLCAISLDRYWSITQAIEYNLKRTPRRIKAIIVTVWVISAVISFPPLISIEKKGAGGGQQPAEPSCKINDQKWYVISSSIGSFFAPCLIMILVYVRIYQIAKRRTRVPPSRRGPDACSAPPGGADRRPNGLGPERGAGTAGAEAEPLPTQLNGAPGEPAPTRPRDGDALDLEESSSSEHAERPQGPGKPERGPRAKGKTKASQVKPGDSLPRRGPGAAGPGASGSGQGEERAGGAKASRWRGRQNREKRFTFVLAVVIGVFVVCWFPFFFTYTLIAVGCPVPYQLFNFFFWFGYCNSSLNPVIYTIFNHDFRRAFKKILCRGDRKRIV
In short: (§1)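 Whole rat brain (minus cerebellum) from male Wistar rats (200–250 g), homogenized in ice-cold 50 mM Tris-HCl pH 7.7 and washed twice at 50000g. […] Bound ligand was collected by rapid filtration and counted. IC50 was derived by log-probit analysis.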

Rattus norvegicus [3] = experiment: Hypertensive activity (increase in arterial pressure to 60 mmHg)) after i.v. administration to pithed rats.
[4] = target: T2, Adrenergic receptor alpha-1 (Rattus norvegicus, UniProt P15823+P23944+P43140); experiment: Binding affinity against alpha-1 adrenergic receptor is the ability to inhibit the specific [3H]prazosin binding (0.2 nM) to rat isolated brain membranes by 50% was reported.
T2 sequence (P15823 whole entry): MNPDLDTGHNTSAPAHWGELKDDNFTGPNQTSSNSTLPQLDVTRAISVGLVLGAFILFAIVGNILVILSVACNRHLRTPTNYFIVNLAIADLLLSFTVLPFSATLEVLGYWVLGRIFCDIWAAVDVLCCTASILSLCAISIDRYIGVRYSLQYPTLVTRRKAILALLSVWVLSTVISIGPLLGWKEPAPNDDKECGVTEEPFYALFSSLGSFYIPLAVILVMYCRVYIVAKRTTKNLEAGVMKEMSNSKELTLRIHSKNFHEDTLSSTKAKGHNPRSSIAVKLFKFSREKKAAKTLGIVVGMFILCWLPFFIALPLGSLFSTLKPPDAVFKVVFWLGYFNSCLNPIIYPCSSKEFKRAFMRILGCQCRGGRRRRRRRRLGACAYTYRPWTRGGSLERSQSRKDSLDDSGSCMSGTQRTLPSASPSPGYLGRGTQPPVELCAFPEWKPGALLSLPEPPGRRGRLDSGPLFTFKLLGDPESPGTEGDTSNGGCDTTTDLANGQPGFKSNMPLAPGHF
T2 sequence (P23944 whole entry): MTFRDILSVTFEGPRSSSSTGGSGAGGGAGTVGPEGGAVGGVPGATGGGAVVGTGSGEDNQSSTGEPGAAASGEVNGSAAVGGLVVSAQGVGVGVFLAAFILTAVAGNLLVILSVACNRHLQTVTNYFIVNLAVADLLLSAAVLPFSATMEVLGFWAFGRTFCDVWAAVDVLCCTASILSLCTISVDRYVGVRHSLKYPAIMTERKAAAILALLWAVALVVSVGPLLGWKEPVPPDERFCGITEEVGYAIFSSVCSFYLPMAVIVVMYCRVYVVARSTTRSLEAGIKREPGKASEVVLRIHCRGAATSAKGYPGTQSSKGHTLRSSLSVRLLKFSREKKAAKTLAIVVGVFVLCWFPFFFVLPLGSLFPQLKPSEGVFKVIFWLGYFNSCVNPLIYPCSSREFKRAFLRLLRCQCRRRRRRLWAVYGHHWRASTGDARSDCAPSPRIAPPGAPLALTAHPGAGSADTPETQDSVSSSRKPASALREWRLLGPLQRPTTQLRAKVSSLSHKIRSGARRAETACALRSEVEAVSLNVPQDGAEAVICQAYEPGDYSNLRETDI
T2 sequence (P43140 whole entry): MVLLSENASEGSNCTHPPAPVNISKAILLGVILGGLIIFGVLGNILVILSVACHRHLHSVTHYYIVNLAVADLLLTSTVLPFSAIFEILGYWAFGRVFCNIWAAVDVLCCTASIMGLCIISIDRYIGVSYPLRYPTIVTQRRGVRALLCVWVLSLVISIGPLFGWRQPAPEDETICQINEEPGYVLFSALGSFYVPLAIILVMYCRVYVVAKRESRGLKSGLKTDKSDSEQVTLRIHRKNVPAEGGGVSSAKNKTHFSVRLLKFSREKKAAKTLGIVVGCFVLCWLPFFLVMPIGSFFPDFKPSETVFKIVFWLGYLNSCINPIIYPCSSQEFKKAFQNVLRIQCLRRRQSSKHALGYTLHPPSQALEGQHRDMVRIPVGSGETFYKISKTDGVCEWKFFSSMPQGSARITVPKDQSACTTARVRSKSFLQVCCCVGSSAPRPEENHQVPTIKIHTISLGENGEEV

[5] = target: T1, Adrenergic receptor alpha-2; experiment: 50% inhibition of specific [3H]clonidine binding (0.4 nM) to Alpha-2 adrenergic receptors in rat isolated brain membranes; assay type: cell membranes, Membrane
In short: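 Whole rat brain (minus cerebellum) from male Wistar rats (200–250 g), homogenized in ice-cold 50 mM Tris-HCl pH 7.7 and washed twice at 50000g. Bound ligand was collected by rapid filtration and counted. IC50 was derived by log-probit analysis.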

Rattus norvegicus [6] = experiment: Hypotensive activity (25% decrease in arterial pressure) after i.v. administration to anesthetized normotensive rats.
[7] = target: T1, Adrenergic receptor alpha-2; experiment: Binding affinity against Alpha-2 adrenergic receptor is the ability to inhibit the specific [3H]-clonidine binding (0.4 nM) to rat isolated brain membranes by 50% was reported; 5.9*10e-8; assay type: tissue-based, Membrane
[8] = target: T2, Adrenergic receptor alpha-1; experiment: Binding affinity against alpha-1 adrenergic receptor is the ability to inhibit the specific [3H]prazosin binding (0.2 nM) to rat isolated brain membranes by 50% was reported; 8.9*10e-7; assay type: tissue-based, Membrane
[9] = target: T1, Adrenergic receptor alpha-2; experiment: Binding affinity against Alpha-2 adrenergic receptor is the ability to inhibit the specific [3H]clonidine binding (0.4 nM) to rat isolated brain membranes by 50% was reported; 2.5*10e-8; assay type: tissue-based, Membrane
[10] = target: T2, Adrenergic receptor alpha-1; experiment: Binding affinity against alpha-1 adrenergic receptor is the ability to inhibit the specific [3H]-prazosin binding (0.2 nM) to rat isolated brain membranes by 50% was reported; 5*10e-4; assay type: tissue-based, Membrane
In short: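 Brain membranes were prepared from male Wistar rats (200–250 g, cerebellum removed) in ice-cold 50 mmol/L Tris-HCl, pH 7.7, with two 50000g spins, and used at 1 mg/mL protein (Lowry). […] Bound label was collected by vacuum filtration and counted. IC50 came from log probit analysis.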

[11] = target: T1, Adrenergic receptor alpha-2; experiment: Binding affinity against Alpha-2 adrenergic receptor is the ability to inhibit the specific [3H]clonidine binding (0.4 nM) to rat isolated brain membranes by 50% was reported; 9.1*10e-9; assay type: tissue-based, Membrane; in short: as §1
[12] = target: T2, Adrenergic receptor alpha-1; experiment: Binding affinity against alpha-1 adrenergic receptor is the ability to inhibit the specific [3H]-prazosin binding (0.2 nM) to rat isolated brain membranes by 50% was reported; 4.85*10e-6; assay type: tissue-based, Membrane
In short: (§2)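 Whole rat brain (minus cerebellum) from male Wistar rats (200–250 g), homogenized in ice-cold 50 mM Tris-HCl pH 7.7 and washed twice at 50000g. […] Bound ligand was collected by filtration and counted. IC50 was derived by log-probit analysis.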

[13] = target: T1, Adrenergic receptor alpha-2; experiment: Binding affinity against Alpha-2 adrenergic receptor is the ability to inhibit the specific [3H]clonidine binding (0.4 nM) to rat isolated brain membranes by 50% was reported; 1.6*10e-8; set-up: species or system Membrane; in short: as §1
[14] = target: T1, Adrenergic receptor alpha-2; experiment: Binding affinity against Alpha-2 adrenergic receptor is the ability to inhibit the specific [3H]clonidine binding (0.4 nM) to rat isolated brain membranes by 50% was reported; 1.4*10e-7; assay type: tissue-based, Membrane; in short: as §1
[15] = target: T2, Adrenergic receptor alpha-1; experiment: Binding affinity against alpha-1 adrenergic receptor is the ability to inhibit the specific [3H]prazosin binding (0.2 nM) to rat isolated brain membranes by 50% was reported; 6.1*10e-5; assay type: tissue-based, Membrane
[16] = target: T2, Adrenergic receptor alpha-1; experiment: Binding affinity against alpha-1 adrenergic receptor is the ability to inhibit the specific [3H]prazosin binding (0.2 nM) to rat isolated brain membranes by 50% was reported; 5.8*10e-7; assay type: tissue-based, Membrane; in short: as §2

Row | SMILES | pC60 (Rattus norvegicus [3]) | IC50 [4] | IC50 [5] | pC25 (Rattus norvegicus [6]) | other results
1 | FC(F)(F)c1ccc(Cl)c(NC2=NCCN2)c1 | 1.21 uM kg-1 | 470 nM |  |  | logD [1]: 1.54; IC50 [2]: 150 nM
2 | CCCN(CCC)C1CCc2c(ccc(O)c2O)C1 (stereo not given) | 0.54 uM kg-1 | 15000 nM | 80 nM |  | 
3 | Oc1ccc(NC2=NCCN2)cc1O | 2.44 uM kg-1 | 5100 nM |  |  | IC50 [2]: 14 nM
4 | CN(C)C1CCc2c(ccc(O)c2O)C1 (stereo not given) | 1.2 uM kg-1 | 39000 nM | 17 nM |  | 
5 | CCCN(CCC)C1CCc2cc(O)c(O)cc2C1 (stereo not given) | 0.36 uM kg-1 | 24000 nM | 87 nM |  | 
6 | CCCN(CCC)C1CCc2ccc(O)cc2C1 (stereo not given) | -0.09 uM kg-1 | 18000 nM | 1200 nM |  | 
7 | CCCN(CCC)C1CCc2c(O)cccc2C1 (stereo not given) [5-OH-DPAT] | -0.13 uM kg-1 | 18000 nM | 850 nM |  | 
8 | CNCC(O)c1cccc(NS(C)(=O)=O)c1 (stereo not given) [AMIDEPHRINE MESYLATE] | 1.36 uM kg-1 | 40000 nM | 1900 nM |  | 
9 | Brc1c(NC2=NCCN2)ccc2nccnc12 [BRIMONIDINE] |  |  |  | 1.55 uM kg-1 | 
10 | c1ccc(C2CC2)c(OCC2=NCCN2)c1 [CIRAZOLINE] | 2.36 uM kg-1 |  |  |  | logD [1]: 0.53; IC50 [7]: 59 nM; IC50 [8]: 890 nM
11 | Clc1cccc(Cl)c1NC1=NCCN1 [CLONIDINE] | 1.78 uM kg-1 |  |  | 2.04 uM kg-1 | 
12 | N=C(N)N/N=C/c1c(Cl)cccc1Cl [GUANABENZ] | 0.93 uM kg-1 |  | 1.7 nM |  | 
13 | COc1ccc(OC)c(C(O)C(C)N)c1 (stereo not given) [METHOXAMINE] | 0.75 uM kg-1 | 170000 nM | 3600 nM |  | 
14 | c1ccc2c(CC3=NCCN3)cccc2c1 [NAPHAZOLINE] | 1.83 uM kg-1 |  |  | 0.95 uM kg-1 | 
15 | Cc1cc(C(C)(C)C)c(O)c(C)c1CC1=NCCN1 [OXYMETAZOLINE] | 2.24 uM kg-1 |  |  |  | logD [1]: -0.32
16 | CNC[C@H](O)c1cccc(O)c1 [PHENYLEPHRINE] | 1.55 uM kg-1 |  |  |  | 
17 | C=CCN1CCc2nc(N)sc2CC1 [TALIPEXOLE] | 0.69 uM kg-1 |  |  | 1.43 uM kg-1 | IC50 [9]: 25 nM; IC50 [10]: 500000 nM
18 | Cc1csc(Cl)c1NC1=NCCN1 [TIAMENIDINE] | 1.2 uM kg-1 |  |  | 0.69 uM kg-1 | IC50 [11]: 9.1 nM; IC50 [12]: 4850 nM
19 | c1cc2c(c(NC3=NCCN3)c1)CCCC2 [TRAMAZOLINE] | 1.8 uM kg-1 |  |  | 0.55 uM kg-1 | IC50 [13]: 16 nM
20 | Cc1cccc(C)c1NC1=NCCCS1 [XYLAZINE] | -0.02 uM kg-1 |  |  | 0.62 uM kg-1 | IC50 [14]: 140 nM; IC50 [15]: 61000 nM
21 | Cc1cc(C(C)(C)C)cc(C)c1CC1=NCCN1 [XYLOMETAZOLINE] | 1.12 uM kg-1 |  |  | 0.26 uM kg-1 | IC50 [16]: 580 nM
